Values after ≈ are worked out from the molar mass of the structure shown.
Assays:
Format in all cases: functional
Mycobacterium avium [1] = assay: Minimum Inhibitory Concentration in clinical isolates against Mycobacterium avium complex 101
Summary of the method: (§1)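 Broth macrodilution in tubes of modified Middlebrook 7H10 broth (agar and malachite green omitted) with 10% OADC and 0.05% Tween 80 at pH 5.8. Cultures were grown 3 days at 37 °C on a rotary shaker, then diluted with 7H10 broth to 1 Klett unit/mL. Stocks were made in water or DMSO and filter-sterilised; 2-fold serial dilutions were tested. Tubes shaken 7–10 days at 37 °C, with a drug-free control. MIC = lowest concentration (μg/mL) with no visible turbidity.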

Mycobacterium avium [2] = assay: Minimum Inhibitory Concentration against clinical isolates of Mycobacterium avium complex ATCC 49601; summary of the method: as §1
[3] = tested on: Mycobacterium tuberculosis; assay: Minimum Inhibitory Concentration against Mycobacterium tuberculosis ATCC 27294; summary of the method: as §1
[4] = tested on: Mycobacterium tuberculosis; assay: Minimum Inhibitory Concentration against Mycobacterium tuberculosis ATCC 35801; summary of the method: as §1
Mycobacterium kansasii = assay: Minimum Inhibitory Concentration against clinical isolates of Mycobacterium kansasii S
Summary of the method: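 Grown 3 days at 37 °C on a rotary shaker in modified Middlebrook 7H10 broth (agar and malachite green omitted) with 10% OADC and 0.05% Tween 80. Diluted to 1 Klett unit/mL. Tubes held serial 2-fold dilutions in 7H10 broth at pH 5.8, from stocks in water or DMSO, and were shaken at 37 °C for 7–10 days with a drug-free control. MIC was the lowest concentration with no visible turbidity.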

Mycobacterium avium [5] = assay: Minimum Inhibitory Concentration in clinical isolates against Mycobacterium avium complex ATCC 49601; summary of the method: as §1
[6] = Mycobacterium tuberculosis, ATCC 27294, read-out: MIC

SMILES	MIC (Mycobacterium avium [1])	MIC (Mycobacterium avium [2])	MIC [3, 6]	MIC [4]	MIC (Mycobacterium kansasii)	MIC (Mycobacterium avium [5])	MIC [3]
CCCCCCCC(C)OC(=O)c1cnc(Cl)cn1 (centres undefined)	32 µg/mL (≈ 112 µM)	32 µg/mL (≈ 112 µM)	1 µg/mL (≈ 3.51 µM)	0.5 µg/mL (≈ 1.76 µM)	< 0.03 µg/mL	–	–
CCCCCCCCC(C)(CCCC)OC(=O)c1cnc(Cl)cn1 (centres undefined)	> 64 µg/mL	> 64 µg/mL	16 µg/mL (≈ 45.1 µM)	16 µg/mL (≈ 45.1 µM)	16 µg/mL (≈ 45.1 µM)	–	–
CCCCCCCCCOC(=O)c1cnc(C)cn1	64 µg/mL (≈ 242 µM)	32 µg/mL (≈ 121 µM)	1 µg/mL (≈ 3.78 µM)	1 µg/mL (≈ 3.78 µM)	2 µg/mL (≈ 7.57 µM)	–	–
CCCCCC(C)OC(=O)c1cnc(Cl)cn1 (centres undefined)	32 µg/mL (≈ 125 µM)	32 µg/mL (≈ 125 µM)	0.06 µg/mL (≈ 0.234 µM)	0.5 µg/mL (≈ 1.95 µM)	< 0.125 µg/mL	–	–
Cc1cnc(C(=O)O)cn1	1020 µg/mL (≈ 7410 µM)	–	64 µg/mL (≈ 463 µM)	64 µg/mL (≈ 463 µM)	1020 µg/mL (≈ 7410 µM)	> 1020 µg/mL	–
O=C(O)c1cnc(Cl)cn1	–	–	64 µg/mL (≈ 404 µM)	64 µg/mL (≈ 404 µM)	64 µg/mL (≈ 404 µM)	> 1020 µg/mL	–
O=C(Oc1ccc(F)cc1)c1cnccn1	128 µg/mL (≈ 587 µM)	–	32 µg/mL (≈ 147 µM)	–	64 µg/mL (≈ 293 µM)	128 µg/mL (≈ 587 µM)	32 µg/mL (≈ 147 µM)
CCCCCCCCCCCC(C)OC(=O)c1cnc(Cl)cn1 (centres undefined)	256 µg/mL (≈ 751 µM)	32 µg/mL (≈ 93.9 µM)	2 µg/mL (≈ 5.87 µM)	0.5 µg/mL (≈ 1.47 µM)	0.06 µg/mL (≈ 0.176 µM)	–	–
NC(=O)c1cnccn1 [PYRAZINAMIDE]	> 2050 µg/mL	–	16 µg/mL (≈ 130 µM)	32 µg/mL (≈ 260 µM)	2050 µg/mL (≈ 16600 µM)	> 2050 µg/mL	–
O=C(O)c1cnccn1 [PYRAZINOIC ACID]	> 1020 µg/mL	–	32 µg/mL (≈ 258 µM)	32 µg/mL (≈ 258 µM)	256 µg/mL (≈ 2060 µM)	> 1020 µg/mL	–

From ChEMBL document CHEMBL1128446, “Pyrazinoic acid esters with broad spectrum in vitro antimycobacterial activity” (1995)
